Results as given in the M2OR odorant receptor database.
Changes are numbered by the printed parent chain.

Columns and labels:
Settings in all cases: stereoisomer not certain
OR2T3 R298C = system: T1, OR2T3 R298C
T1 sequence (whole entry): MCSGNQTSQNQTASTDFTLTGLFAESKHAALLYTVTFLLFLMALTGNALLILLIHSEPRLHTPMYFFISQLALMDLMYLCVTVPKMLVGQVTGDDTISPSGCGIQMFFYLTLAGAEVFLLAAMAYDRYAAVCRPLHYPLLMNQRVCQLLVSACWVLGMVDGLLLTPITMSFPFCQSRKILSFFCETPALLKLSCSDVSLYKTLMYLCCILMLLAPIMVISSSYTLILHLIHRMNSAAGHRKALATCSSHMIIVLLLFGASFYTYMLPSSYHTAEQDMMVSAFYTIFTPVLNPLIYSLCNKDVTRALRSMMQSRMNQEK
Procedure, shortened: (§1)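 Values were gathered from published papers (main text and supplementary material), with extra details requested from the original authors when needed, and checked for typos and inconsistencies. Each receptor–molecule pair is called responsive (active) if the original authors judged the measured signal statistically different from baseline, and non-responsive (inactive) otherwise. Assay methods varied by source, often transient mammalian cell-line luciferase assays. Recorded details include cell line, G-protein, co-transfected protein and tags.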

OR2T3 Y109H = system: T2, OR2T3 Y109H
T2 sequence (whole entry): T1 sequence (whole entry) with Y109H, C298R
Procedure, shortened: as §1

OR2T33 (Homo sapiens) = target: T3, OR2T33 (Homo sapiens) (UniProt Q8NG76)
T3 sequence (whole entry): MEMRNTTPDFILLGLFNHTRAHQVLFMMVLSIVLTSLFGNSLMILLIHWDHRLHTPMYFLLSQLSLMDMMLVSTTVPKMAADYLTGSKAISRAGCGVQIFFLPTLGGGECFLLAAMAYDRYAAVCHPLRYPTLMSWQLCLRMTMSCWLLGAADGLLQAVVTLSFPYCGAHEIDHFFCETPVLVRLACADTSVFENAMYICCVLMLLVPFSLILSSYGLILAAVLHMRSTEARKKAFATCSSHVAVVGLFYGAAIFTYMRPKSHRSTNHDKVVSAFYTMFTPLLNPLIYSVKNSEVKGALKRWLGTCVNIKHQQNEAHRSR
Procedure, shortened: as §1

OR2T34 (Homo sapiens) = target: T4, OR2T34 (Homo sapiens) (UniProt Q8NGX1)
T4 sequence (whole entry): T1 sequence (whole entry) with Y109H, T202M, M204T, A214T, H239R, P267R, C298R
Procedure, shortened: as §1

OR2T35 (Homo sapiens) = target: T5, OR2T35 (Homo sapiens) (UniProt Q8NGX2)
T5 sequence (whole entry): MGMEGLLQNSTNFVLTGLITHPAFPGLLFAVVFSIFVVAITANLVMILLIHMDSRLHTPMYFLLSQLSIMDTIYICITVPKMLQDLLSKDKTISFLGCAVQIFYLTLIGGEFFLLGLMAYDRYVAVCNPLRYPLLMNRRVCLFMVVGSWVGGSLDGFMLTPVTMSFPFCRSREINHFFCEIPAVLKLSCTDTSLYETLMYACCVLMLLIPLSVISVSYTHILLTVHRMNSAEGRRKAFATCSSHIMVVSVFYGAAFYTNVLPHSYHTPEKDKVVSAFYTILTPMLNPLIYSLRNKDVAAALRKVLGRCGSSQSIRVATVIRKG
Procedure, shortened: as §1

OR2T4 (Homo sapiens) = target: T6, OR2T4 (Homo sapiens) (UniProt Q8NH00)
T6 sequence (whole entry): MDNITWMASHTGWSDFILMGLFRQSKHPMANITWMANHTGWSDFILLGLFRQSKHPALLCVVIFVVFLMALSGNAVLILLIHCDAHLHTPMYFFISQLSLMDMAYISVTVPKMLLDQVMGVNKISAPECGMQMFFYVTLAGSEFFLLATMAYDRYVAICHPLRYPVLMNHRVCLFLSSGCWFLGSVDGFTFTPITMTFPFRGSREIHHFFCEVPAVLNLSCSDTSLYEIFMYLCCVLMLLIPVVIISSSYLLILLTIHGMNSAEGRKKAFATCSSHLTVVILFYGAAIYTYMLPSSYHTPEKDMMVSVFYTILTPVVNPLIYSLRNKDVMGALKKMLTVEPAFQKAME
Procedure, shortened: as §1

OR2T5 (Homo sapiens) = target: T7, OR2T5 (Homo sapiens) (UniProt Q6IEZ7)
T7 sequence (whole entry): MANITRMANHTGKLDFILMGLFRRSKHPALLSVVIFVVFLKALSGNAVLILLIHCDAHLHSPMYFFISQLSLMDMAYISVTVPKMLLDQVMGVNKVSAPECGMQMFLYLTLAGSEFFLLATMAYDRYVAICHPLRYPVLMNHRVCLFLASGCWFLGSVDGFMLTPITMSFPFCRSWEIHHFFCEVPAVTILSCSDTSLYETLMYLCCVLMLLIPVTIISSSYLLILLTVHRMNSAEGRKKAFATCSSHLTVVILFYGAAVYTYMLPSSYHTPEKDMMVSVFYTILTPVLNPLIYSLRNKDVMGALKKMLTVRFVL
Procedure, shortened: as §1

OR2T5 K13R K41M G45E = system: T8, OR2T5 K13R K41M G45E
T8 sequence (whole entry): T7 sequence (whole entry) with K13R, K41M, G45E
Procedure, shortened: as §1

OR2T5 K13R L134F = system: T9, OR2T5 K13R L134F
T9 sequence (whole entry): T7 sequence (whole entry) with K13R, L134F
Procedure, shortened: as §1

OR2T6 (Homo sapiens) = target: T10, OR2T6 (Homo sapiens) (UniProt Q8NHC8)
T10 sequence (whole entry): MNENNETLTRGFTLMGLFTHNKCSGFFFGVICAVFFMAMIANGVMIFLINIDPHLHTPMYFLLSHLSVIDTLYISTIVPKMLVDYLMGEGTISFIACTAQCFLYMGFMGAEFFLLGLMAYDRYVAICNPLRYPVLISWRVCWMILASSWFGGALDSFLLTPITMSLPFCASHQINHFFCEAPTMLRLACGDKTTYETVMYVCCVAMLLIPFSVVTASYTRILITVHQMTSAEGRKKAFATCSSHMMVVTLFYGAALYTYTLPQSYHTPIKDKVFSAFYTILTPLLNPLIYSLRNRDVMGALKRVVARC
Procedure, shortened: as §1

OR2T6 C23G = system: T11, OR2T6 C23G
T11 sequence (whole entry): T10 sequence (whole entry) with C23G
Procedure, shortened: as §1

OR2T7 = system: T12, OR2T7
T12 sequence (whole entry): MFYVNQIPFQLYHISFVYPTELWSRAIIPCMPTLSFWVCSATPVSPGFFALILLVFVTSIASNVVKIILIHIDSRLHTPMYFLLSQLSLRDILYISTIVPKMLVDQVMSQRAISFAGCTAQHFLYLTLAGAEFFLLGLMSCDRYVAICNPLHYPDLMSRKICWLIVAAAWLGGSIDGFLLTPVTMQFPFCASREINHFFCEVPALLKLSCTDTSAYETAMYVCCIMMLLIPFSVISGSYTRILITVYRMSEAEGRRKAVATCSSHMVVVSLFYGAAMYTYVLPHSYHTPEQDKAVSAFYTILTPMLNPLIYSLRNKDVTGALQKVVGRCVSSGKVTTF
Procedure, shortened: as §1

OR2T8 (Homo sapiens) = target: T13, OR2T8 (Homo sapiens) (UniProt A6NH00)
T13 sequence (whole entry): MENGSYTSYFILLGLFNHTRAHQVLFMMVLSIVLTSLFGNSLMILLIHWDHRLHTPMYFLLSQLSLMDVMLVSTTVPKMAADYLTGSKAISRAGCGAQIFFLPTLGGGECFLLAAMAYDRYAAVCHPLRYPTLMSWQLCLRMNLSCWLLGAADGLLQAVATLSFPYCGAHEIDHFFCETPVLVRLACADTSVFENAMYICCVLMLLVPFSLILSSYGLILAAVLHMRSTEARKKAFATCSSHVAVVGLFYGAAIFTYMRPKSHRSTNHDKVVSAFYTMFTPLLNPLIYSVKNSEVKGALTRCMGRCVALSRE
Procedure, shortened: as §1

OR2V1 (Homo sapiens) = target: T14, OR2V1 (Homo sapiens) (UniProt Q8NHB1)
T14 sequence (whole entry): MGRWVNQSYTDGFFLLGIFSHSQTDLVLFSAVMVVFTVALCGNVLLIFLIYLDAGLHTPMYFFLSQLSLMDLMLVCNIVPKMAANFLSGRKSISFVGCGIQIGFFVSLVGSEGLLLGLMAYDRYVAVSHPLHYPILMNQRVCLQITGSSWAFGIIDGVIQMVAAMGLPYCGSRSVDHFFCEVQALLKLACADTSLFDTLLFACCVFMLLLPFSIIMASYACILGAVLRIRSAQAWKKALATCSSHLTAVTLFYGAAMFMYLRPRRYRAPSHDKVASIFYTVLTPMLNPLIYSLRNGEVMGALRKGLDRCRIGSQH
Procedure, shortened: as §1

OR2V2 (Homo sapiens) = target: T15, OR2V2 (Homo sapiens) (UniProt Q96R30)
T15 sequence (whole entry): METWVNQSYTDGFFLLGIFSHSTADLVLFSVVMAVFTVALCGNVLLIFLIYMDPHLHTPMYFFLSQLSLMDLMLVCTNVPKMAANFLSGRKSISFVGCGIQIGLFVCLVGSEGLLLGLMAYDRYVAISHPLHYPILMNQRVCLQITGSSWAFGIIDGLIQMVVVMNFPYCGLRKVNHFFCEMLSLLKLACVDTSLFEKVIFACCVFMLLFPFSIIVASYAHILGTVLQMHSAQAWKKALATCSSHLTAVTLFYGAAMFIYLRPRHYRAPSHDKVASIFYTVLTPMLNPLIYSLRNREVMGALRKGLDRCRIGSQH
Procedure, shortened: as §1

OR2W1 (Homo sapiens) = target: T16, OR2W1 (Homo sapiens) (UniProt Q9Y3N9)
T16 sequence (whole entry): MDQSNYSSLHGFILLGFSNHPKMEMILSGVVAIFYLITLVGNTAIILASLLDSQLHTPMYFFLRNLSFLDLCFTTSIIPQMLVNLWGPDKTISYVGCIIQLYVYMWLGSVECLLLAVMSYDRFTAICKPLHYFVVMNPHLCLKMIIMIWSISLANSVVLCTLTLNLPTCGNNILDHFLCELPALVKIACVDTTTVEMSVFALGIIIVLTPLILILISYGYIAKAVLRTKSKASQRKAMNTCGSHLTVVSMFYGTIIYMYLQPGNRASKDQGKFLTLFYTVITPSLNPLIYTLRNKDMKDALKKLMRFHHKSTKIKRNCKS
Procedure, shortened: as §1

OR2W1 G96V = system: T17, OR2W1 G96V
T17 sequence (whole entry): T16 sequence (whole entry) with G96V
Procedure, shortened: as §1

OR2W1 [1] = system: T18, OR2W1
T18 sequence (whole entry): T16 sequence (whole entry) with D296N
Procedure, shortened: as §1

OR2W1 [2] = system: T19, OR2W1; remark: listed apart in the source
T19 sequence (whole entry): T16 sequence (whole entry) with M81V
Procedure, shortened: as §1

OR2T7 (Homo sapiens) = target: T20, OR2T7 (Homo sapiens) (UniProt P0C7T2)
T20 sequence (whole entry): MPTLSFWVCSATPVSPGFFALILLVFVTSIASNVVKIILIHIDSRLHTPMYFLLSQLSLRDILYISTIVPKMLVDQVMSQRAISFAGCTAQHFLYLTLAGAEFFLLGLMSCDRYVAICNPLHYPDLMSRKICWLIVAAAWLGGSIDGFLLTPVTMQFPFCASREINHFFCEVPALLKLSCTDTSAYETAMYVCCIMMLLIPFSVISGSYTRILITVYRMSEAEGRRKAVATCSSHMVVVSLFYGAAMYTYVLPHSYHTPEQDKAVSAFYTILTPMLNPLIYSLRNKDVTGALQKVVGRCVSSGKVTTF
Procedure, shortened: as §1

Measured: odorant receptor agonist call

CCCC(S)CCOC(C)=O (stereo unspecified)
inactive: OR2T3 R298C | OR2T3 Y109H | OR2T33 (Homo sapiens) | OR2T34 (Homo sapiens) | OR2T35 (Homo sapiens) | OR2T4 (Homo sapiens) | OR2T5 (Homo sapiens) | OR2T5 K13R K41M G45E | OR2T5 K13R L134F | OR2T6 (Homo sapiens) | OR2T6 C23G | OR2T7 | OR2T8 (Homo sapiens) | OR2V1 (Homo sapiens) | OR2V2 (Homo sapiens)
active: OR2W1 (Homo sapiens) | OR2W1 G96V | OR2W1 [1] | OR2W1 [2]

CC(C)=CCCC(C)CC=O (stereo unspecified)
inactive: OR2T34 (Homo sapiens)

CCCCCC(S)C(C)CO (stereo unspecified)
inactive: OR2T33 (Homo sapiens) | OR2T34 (Homo sapiens) | OR2T35 (Homo sapiens) | OR2T4 (Homo sapiens) | OR2T5 (Homo sapiens) | OR2T6 (Homo sapiens) | OR2T7 (Homo sapiens) | OR2T8 (Homo sapiens) | OR2V1 (Homo sapiens) | OR2V2 (Homo sapiens) | OR2W1 (Homo sapiens)
